# In PubChem BioAssay AID1381 (University of Pittsburgh Molecular Library Screening Center, 2008):
# Hit rate of the full screen: of about 220,000 compounds, about 1,000 (0.45%) were called active. This is one part of a sample in which actives are shown more often than they occur.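 The calls were made as follows: active = plate z-score of nuclear minus cytoplasmic receptor signal below a set negative limit, without overly bright fluorescence or cell loss (cut at about -3.5 in these data, passing the limit was not always enough); inactive = the rest, inconclusive results apart.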
# Assay: inhibitors of GR-EGFP nuclear translocation, primary screen, dynein cargo transport inhibitor project, imaging, high-content, 3617.4 mouse cells (AID 1381)
# Details: stimulated with dexamethasone, 1 µM
# Summary of the method: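 Buffer or medium: tet-free medium with charcoal-stripped serum / Also added: dexamethasone agonist, 1.0 µM final, for 30 min / Timing: induction 48 h, compound 1 h, agonist 30 min / Measured by: high-content fluorescence imaging after fixation / Read-out: nuclear-to-cytoplasmic GR-EGFP distribution per well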
# [1] = measured here: cell count per field, at 20 µM
# [2] = measured here: cytoplasmic GR-EGFP intensity, at 20 µM, stronger effect = higher value
# [3] = measured here: nuclear GR-EGFP intensity, at 20 µM, stronger effect = lower value
# [4] = measured here: cell count per field, at 50 µM
# [5] = measured here: cytoplasmic GR-EGFP intensity, at 50 µM, stronger effect = higher value
# [6] = measured here: nuclear GR-EGFP intensity, at 50 µM, stronger effect = lower value
SMILES,"z-score (at 20 µM, stronger effect = lower value)",z-score [1],z-score [2],z-score [3],"z-score (at 50 µM, stronger effect = lower value)",z-score [4],z-score [5],z-score [6]
CCN(CC)C(=O)c1ccc(NC(=O)c2cc(-n3cnnc3)ccc2Cl)cc1,–,–,–,–,1.07 (inactive),-0.204,-0.239,0.487
CCC(C)n1c(O)c(/C=N/Nc2nc3c(c(=O)n(C)c(=O)n3C)n2C)c(=O)[nH]c1=S (stereo not given),-0.95 (inactive),0.937,-0.21,-0.129,–,–,–,–
Cc1c(C(=O)O)cccc1-n1c(C)cc(/C=C2\C(=O)NC(=O)N(c3ccc4c(c3)OCO4)C2=O)c1C,-0.66 (inactive),0.519,-0.101,-0.113,–,–,–,–
c1cc2c(cc1CCNC1CCCCCC1)OCO2,–,–,–,–,1.01 (inactive),0.684,-0.246,0.379
COc1ccc(NC(=O)c2cn(CCC#N)nc2-c2ccc([N+](=O)[O-])cc2)cc1,-0.74 (inactive),0.149,-0.33,-0.871,–,–,–,–
CCCC[N+]1(C)C2CC(OC(=O)C(CO)c3ccccc3)CC1C1OC12 (stereo not given),-0.526 (inactive),0.258,-0.759,0.0484,–,–,–,–
Cc1cc(C=C2C(=O)NC(=O)NC2=O)c(C)n1-c1ccncc1,1.16 (inactive),-1.04,-0.229,0.621,–,–,–,–
CN(C)CC1Oc2ccccc2OC1(O)c1ccccc1 (stereo not given),-6.23 (active),1.09,1.79,-2.55,–,–,–,–
Cc1ccccc1N1C(=O)NC(=O)/C(=C\c2cc(C)n(C)c2C)C1=O,-0.127 (inactive),0.901,-0.306,-0.135,–,–,–,–
O=C1NC(=O)N(c2ccccc2)C(=O)/C1=C/c1ccc([N+](=O)[O-])s1,-5.82 (active),0.268,2.42,-2.58,–,–,–,–
COc1cccc(N2C(=O)NC(=O)/C(=C\c3ccc([N+](=O)[O-])s3)C2=O)c1,-6.53 (active),-0.425,2.64,-2.61,–,–,–,–
O=C1NC(=O)N(c2ccc(F)cc2)C(=O)/C1=C/c1ccc2c(c1)CCCN2Cc1ccccc1,-0.735 (inactive),-0.42,4.11,0.344,–,–,–,–
CC(c1ccccc1)(c1ccccc1)c1ccncc1,-0.152 (inactive),-0.267,-0.379,-0.628,–,–,–,–
OC1/C(=C/c2ccc(C(F)(F)F)cc2)N2CCC1CC2 (stereo not given),-1.47 (inactive),0.879,-0.265,-0.69,–,–,–,–
Cc1cccc(N2C(=O)NC(=O)/C(=C\c3cnn(-c4ccccc4)c3)C2=O)c1,0.124 (inactive),-0.649,-0.166,0.444,–,–,–,–
